Rows were chosen to be rich in hits. Some 5.9% of all compounds tested hit in one or more screens of this group.
Phagocytosis inh: inhibitors of macrophage phagocytosis, primary screen, imaging, J774A.1 cells, IgG beads. J774A.1 macrophage IgG-bead phagocytosis. inhibition, % at 5 µM. actives 0.07% (n = 110,000);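 active = inhibition above the mean of the plate negative controls plus 5 SD, cut at about 13% in these data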;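 note: phagocytic index as fraction of beads internalized from green versus red external bead signal; plate controls were DMSO negative control for no effect and cytochalasin-D positive control for full effect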
Rev-RRE block: HIV-1 Rev-RRE binding inhibitors, primary screen, biochemical, FRET, protein-RNA interaction; P05866; Rev peptide-RRE RNA binding; inhibition, % at 8 µM; actives 0.79% (n = 97,000); AID 704, 2007;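 active = inhibition above the screen-wide mean plus 3 SD, cut at about 35% in these data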;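 note: 0% = median DMSO wells and 100% = median Neomycin B control wells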
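assay system = Cy5-tagged RRE RNA duplex with fluorescein-tagged Rev peptide | incubation = 5 + 15 min at 25 °C | also added = labelled Rev peptide | measure = % inhibition of FRET ratio versus controls | benchmarks = DMSO wells as 0% and neomycin B wells as 100% inhibition | measured by = FRET fluorescence readout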
Cav3 T inh: Cav3.2 calcium influx blockers – cell-based, Fluo-4 calcium fluorescence, FDSS, MLSMR library, primary screen; Voltage-dependent T-type calcium channel subunit alpha-1H (Homo sapiens), O95180; Cav3.2-expressing cells; active compounds read low; B-score at 10 µM; actives 4% (n = 100,000);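 active = single-dose well whose peak fluorescence ratio is a statistical outlier from its plate by either plate-standardised score or position-corrected B-score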
DAT uptake mod: changed hDAT dopamine uptake under cocaine IC80, either direction, primary screen, cocaine antagonist project, cell-based, LLC-PK1 hDAT, [14C]-dopamine uptake, MLSMR; Sodium-dependent dopamine transporter (Homo sapiens), Q01959; LLC-PK1 hDAT cells, [14C]-dopamine uptake with cocaine IC80; actives deviate in either direction; B-score at 10 µM; actives 1.3% (n = 110,000);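 active = Z score or B-score, a plate-position-corrected score, falls beyond the plate's 99.7% confidence bounds, in either direction; inactive = both scores lie inside the 99.7% bounds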;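 note: scored against the spread of the other compound wells on the same plate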
Measles CPE: compounds protecting cells from measles virus cytopathic effect, primary screen, measles RdRp inhibitor project, single point, MLSMR library, absorbance. AID 841, 2007. protection (pct of control), % at 4 µM. actives 1.5% (n = 140,000). Measles virus-infected cells, CPE protection; in the data active = protection mostly above about 24%, no sharp cut-off; inactive = mostly below about 26%
Pyk2 oligo antag: antagonists of Pyk2 self-association, primary screen, Q293 cells, FERM NanoBiT luminescence, HTS; Protein-tyrosine kinase 2-beta (Homo sapiens), Q14289; active compounds read low; z-score (the deposit names both 25 µM and 10 µM); actives 0.83% (n = 99,000); AID 1347419, 2020;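 active = Z-score of -3 or lower, scaled per plate to the spread of control and sample wells; inactive = z-score above -3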;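 note: negative z-score means lost luminescence so less FERM oligomerization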
* hit, by the source's call; x = not tested or not shown; [ ] = dose if it differs, or a comment.

SMILES	Phagocytosis inh	Rev-RRE block	Cav3 T inh	DAT uptake mod	Measles CPE	Pyk2 oligo antag
Fc1ccc(Cn2c(SCc3ccc(F)c(F)c3)nnc2C(F)(F)F)cc1	x	17	-3.8*	0.5	38	-1
Cc1ccc(-n2nc3c(c2NC(=O)c2c(-c4ccccc4Cl)noc2C)CSC3)cc1	0	3	-6*	3*	7	x
Oc1ccc(-c2[nH]nc(-c3ccccc3)c2-c2nc3ccccc3[nH]2)cc1	-2	1	-5.5*	0.039	1	-0.17
COc1ccccc1[C@@H]1C(c2cccc(C)c2)=NN(c2ccccc2)[C@H]1C(=O)N1CCOC1=O	x	x	-0.33	-0.96	5	x
COC(=O)c1ccc(CN(C)S(=O)(=O)c2ccc(C)cc2)o1	0	x	-0.31	0.18	25	0.04
CCNc1oc(COc2cccc(C)c2)nc1C#N	-1	-1	-0.21	1.1	38*	-0.09
CCOC(=O)c1cccc(NC(=O)CSc2nnc(CNc3ccc(C)cc3)n2CC)c1	0	-2	-4.1*	0.028	7	-0.06
CCCCOCCCNC(=O)/C=C/c1ccccc1Cl	x	7	-3.8	-0.62	x	1.9
CCOc1ccc(S(=O)(=O)Nc2ccccc2C(=O)NCc2ccco2)cc1	0	2	-1	0.75	49	-0.3
O=C(Nc1nc2c(s1)CN(Cc1ccccc1)CC2)c1cccc(S(=O)(=O)N2CCc3ccccc32)c1	x	122*[fluorescence artefact?]	-2.6	-1.2	26	-1
Cc1cccc[n+]1CC(=O)/C=C1\N(C)c2ccccc2C1(C)C	-2	x	x	x	9	x
O=c1cc(CN2CCN(S(=O)(=O)c3ccc4c(c3)OCCO4)CC2)c2ccc(O)cc2o1	-1	-5	0.028	0.59	4	-3.9*
CCC(C)(C)NC(=O)C(c1cccn1C)N(Cc1ccc(OC)cc1)C(=O)Cn1nnc2ccccc21 (configuration not stated)	x	-5	-1.1	0.88	2	1
C=C(C)COc1ccc(-c2nc(N)ncc2Oc2ccccc2OC)c(O)c1	-1	14	0.29	-0.26	3	-4.3*
O=c1nc(/C=C/c2ccc(-c3ccc(F)cc3)o2)cc(C(F)(F)F)[nH]1	-1	116*[fluorescence artefact?]	x	0.5	3	x
CCC(C)(C)NC(=O)C(c1ccc(F)cc1)N(Cc1ccco1)C(=O)CCC(=O)Nc1ccccn1 (configuration not stated)	-2	x	-8.8*	0.9	11	-0.32
N#Cc1cc(-c2ccccc2)cn(Cc2c(Cl)cccc2Cl)c1=O	0	1	1.2	-1.5	53*	-1.1
Cc1ccc(SCCNC(=O)/C=C/c2ccc([N+](=O)[O-])cc2)cc1	x	x	x	x	24	x
CCOC(=O)c1c(-c2ccco2)csc1N	1	10	0.51	2.1*	25	-0.04
Cn1c2ccccc2c2c(C(=O)N3CCN(C(=O)c4ccco4)CC3)cn(C3CCCCC3)c(=O)c21	0	6	1.5	1.4	6	-0.21
C=CCN(c1ccccc1)S(=O)(=O)c1ccc(Cl)c(C(=O)OCC(=O)c2[nH]c(C)c(C(C)=O)c2C)c1	-1	x	x	x	11	x
Cn1c(SCC(=O)N2c3ccccc3CCc3ccccc32)nnc1-c1ccc(O)cc1	2	x	x	x	18	x
Cc1[nH]nc2c1C(c1ccoc1)C(C#N)=C(N)O2 (configuration not stated)	x	8	x	-0.29	5	0.77
COc1cccc(-c2cc(C(F)(F)F)nc(N3CCC(C)CC3)n2)c1	x	41*	0.11	-0.097	9	0.64
COc1ccc(/C=N/NC(=O)c2nc(-c3ccccc3)cc(-c3ccccc3)n2)cc1	-2	-1	-7.2*	0.46	3	-2.4
SMILES	Phagocytosis inh	Rev-RRE block	Cav3 T inh	DAT uptake mod	Measles CPE	Pyk2 oligo antag
CCCc1cc(=O)[nH]c(SCC(=O)c2cc(C)n(C(C)COC)c2C)n1 (configuration not stated)	x	8	x	0.018	45*	-0.23
CNC(=S)N1CCN(c2c(F)cc3c(=O)c(C(=O)O)cn(C4CC4)c3c2OC)CC1C (configuration not stated)	-2	2	4.4*	0.86	6	0.26
C=CCOC(=O)C1=C(C)NC(SCC(=O)Nc2ccccc2)=C(C#N)C1c1ccco1 (configuration not stated)	0	7	-0.2	x	16	-1.5
O=C(Cc1ccccc1)Nc1ccccc1N1CCOCC1	x	2	0.4	0.26	0	-0.56
Cc1cc(C)nc(N2CCCC(C(=O)Nc3nnc(C(C)C)s3)C2)n1 (configuration not stated)	x	7	1.2	0.31	4	x
Cc1nc(NC(=O)c2ccccc2)sc1-c1csc(Nc2cccc(Cl)c2)n1	x	4	0.21	1.4	4	x
Cc1cccc(OCCNC(=O)c2cncc(Br)c2)c1	-1	x	x	x	6	x
COC(=O)c1sc(NC(=O)c2ccc(Cn3cc(Cl)cn3)o2)c(C#N)c1C	3	13	-3.7*	0.074	6	1.5
Cc1cccc(N2CCN(CC(=O)Nc3nccs3)CC2)c1C	0	12	-6.3*	0.85	4	0.52
Nc1ccc2c3c(cccc13)CC2	-2	47*	-0.07	-0.022	3	0.55
C=CCNC(=O)c1cc(-c2ccc(Br)cc2)on1	-2	-1	x	x	63*	0.43
CC(C)c1ccc(C2C(C#N)=C(N)N3C(=C2C#N)Sc2ccccc23)cc1 (configuration not stated)	-1	56*	-1.4	0.0037	8	x
CCOc1cc(/C=N/NC(N)=O)ccc1OC(=O)c1ccc(C)cc1	x	8	x	x	20	x
Cc1cccc(C)c1NC(=O)c1ccc(-c2ccc(Cl)cc2Cl)o1	0	15	-4.8*	-0.08	10	-1.4
Cc1ccccc1Cn1cc(NC(=O)c2noc3c2CC(C(C)(C)C)CC3)cn1 (configuration not stated)	-1	-4	-2	0.47	5	-1.3
CCOc1ccc2nc(SCC(=O)NC3CCCc4ccccc43)sc2c1 (configuration not stated)	70*[artifact]	x	x	x	15	x
Cc1cccc(NC(=S)NCCN2CCOCC2)c1C	-4	x	x	x	39*	x
CCOc1c2ccc(C(=O)NCc3ccccc3OC)cc2nn1CC	x	2	0.94	0.83	3	x
CCn1cc(C(=O)NCc2ccco2)c(=O)c2cc(S(=O)(=O)N3CC(C)CC(C)C3)ccc21 (configuration not stated)	-1	3	-8.1*	1.1	x	-0.86
Cc1cccc(NC2=C/C(=N/S(=O)(=O)c3cccs3)c3ccccc3C2=O)c1	-2	x	x	x	4	x
CCCCNC(=O)Nc1nnc(-c2ccc(Cl)cc2)o1	0	-3	0.029	-0.054	3	0.8

High-throughput results deposited in PubChem by several laboratories.
